According to ChEMBL document CHEMBL3259569 (J Med Chem, 2014):
Activity calls are given as the source filed them. No cut-off for these calls is given here.

Experiments:
[1] = test system: TSGH; assay: Cytotoxicity against human TSGH cells by MTT assay; assay type: functional, cell-based
[2] = test system: HCT-116; assay: Induction of apoptosis in human HCT116 cells assessed as accumulation at sub-G1 phase after 24 hrs by propidium iodide staining-based flow cytometric analysis; assay type: functional, cell-based
Outline: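 HCT116 cells treated with indicated concentrations for 24 h; DNA content analyzed by flow cytometry for cell cycle distribution and sub-G1 fraction; means of at least three independent experiments.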

[3] = target: T1, Protein deacetylase HDAC6 (Homo sapiens, UniProt Q9UBN7); assay: Inhibition of HDAC6 (unknown origin) using RHKK(Ac) (379 to 382) p53 peptide as substrate by fluorescence assay
T1 sequence (Q9UBN7 whole entry): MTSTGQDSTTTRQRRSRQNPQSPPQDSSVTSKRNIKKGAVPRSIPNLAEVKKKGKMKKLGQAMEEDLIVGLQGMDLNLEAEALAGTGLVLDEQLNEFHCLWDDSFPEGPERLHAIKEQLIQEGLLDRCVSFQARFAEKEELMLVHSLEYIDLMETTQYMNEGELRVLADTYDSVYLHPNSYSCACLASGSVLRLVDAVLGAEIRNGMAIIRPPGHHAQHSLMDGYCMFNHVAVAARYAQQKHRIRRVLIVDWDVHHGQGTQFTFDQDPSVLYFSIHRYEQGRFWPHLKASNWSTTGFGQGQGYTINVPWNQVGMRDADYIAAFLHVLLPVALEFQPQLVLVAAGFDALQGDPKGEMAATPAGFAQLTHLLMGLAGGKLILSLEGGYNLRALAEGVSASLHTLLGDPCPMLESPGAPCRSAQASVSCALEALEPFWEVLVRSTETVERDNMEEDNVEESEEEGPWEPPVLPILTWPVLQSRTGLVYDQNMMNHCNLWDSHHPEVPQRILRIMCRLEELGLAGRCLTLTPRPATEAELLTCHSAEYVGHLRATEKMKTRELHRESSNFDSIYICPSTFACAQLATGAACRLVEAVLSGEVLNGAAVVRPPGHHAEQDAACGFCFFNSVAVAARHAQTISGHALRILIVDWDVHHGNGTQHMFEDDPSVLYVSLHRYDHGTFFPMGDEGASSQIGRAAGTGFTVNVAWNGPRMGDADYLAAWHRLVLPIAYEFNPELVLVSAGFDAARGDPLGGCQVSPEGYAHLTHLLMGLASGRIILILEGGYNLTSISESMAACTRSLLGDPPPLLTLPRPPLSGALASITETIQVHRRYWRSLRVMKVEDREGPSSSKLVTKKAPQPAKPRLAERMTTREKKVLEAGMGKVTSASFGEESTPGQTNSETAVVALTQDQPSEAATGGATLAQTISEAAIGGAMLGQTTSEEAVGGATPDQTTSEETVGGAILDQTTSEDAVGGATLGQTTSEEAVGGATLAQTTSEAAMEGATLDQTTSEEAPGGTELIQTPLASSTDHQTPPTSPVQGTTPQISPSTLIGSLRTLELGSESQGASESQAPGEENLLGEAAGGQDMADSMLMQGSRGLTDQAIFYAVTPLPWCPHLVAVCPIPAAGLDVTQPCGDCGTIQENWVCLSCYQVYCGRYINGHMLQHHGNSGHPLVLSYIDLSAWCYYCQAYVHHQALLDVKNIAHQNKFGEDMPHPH

[4] = target: Histone deacetylase (Homo sapiens) (UniProt Q13547+O15379+Q9UBN7+Q92769+Q9UQL6+Q8WUI4+Q9BY41+Q96DB2+P56524+Q9UKV0+Q969S8); conditions: HCT-116, 1 uM
[5] = target: Histone deacetylase 1 (Homo sapiens, UniProt Q13547); assay: Inhibition of HDAC1 (unknown origin) using RHKK(Ac) (379 to 382) p53 peptide as substrate by fluorescence assay
[6] = test system: HCT-116; assay: Antitumor activity against human HCT116 cells xenografted in nude athymic mouse assessed as tumor growth inhibition at 100 mg/kg/day, po after 2 to 16 days relative to control; assay type: functional; conditions: read-out: TGI
[7] = Cytotoxicity against human HONE1 cells by MTT assay; assay type: functional, cell-based
[8] = Half life in ICR mouse at 10 mg/kg, po by LC-MS/MS analysis; assay type: ADME, organism-based; design: dose 10 mg/kg, route oral; conditions: in vivo
[9] = Oral bioavailability in ICR mouse at 10 mg/kg by LC-MS/MS analysis; assay type: ADME, organism-based; conditions: in vivo
[10] = target: Histone deacetylase 5 (Homo sapiens, UniProt Q9UQL6); assay: Inhibition of HDAC5 (unknown origin) by fluorescence assay
[11] = test system: Mus musculus; assay: Toxicity in ICR mouse at 400 to 1000 mg/kg, po treated for 7 days measured for 1 week; assay type: organism-based; design: dose 400-1000 mg/kg, route oral; conditions: in vivo, 168 h
Outline: (§1)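 ICR mice fasted overnight, then given vehicle (0.2 mL/20 g) or compound orally at 400, 600 or 1000 mg/kg (n = 10/group) daily for 7 days, then monitored 1 week; weighed daily for 1 week, then twice weekly; 2/10 deaths defines toxic dose.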

[12] = test system: HCT-116; assay: Induction of apoptosis in human HCT116 cells assessed as PARP cleavage after 24 hrs by Western blotting analysis; assay type: functional, cell-based
Outline: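 HCT116 cells treated with indicated concentrations for 24 h; lysates probed by Western blot for caspase 3 and PARP cleavage.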

[13] = test system: HCT-116; assay: Induction of apoptosis in human HCT116 cells assessed as increase in p53 protein level at 0.1 to 3 uM after 24 hrs by immunoblotting analysis; assay type: functional, cell-based
[14] = Half life in ICR mouse at 2 mg/kg, iv by LC-MS/MS analysis; assay type: ADME, organism-based; design: dose 2 mg/kg, route intravenous; conditions: in vivo
[15] = test system: HCT-116; assay: Cytotoxicity against p53 knock down human HCT116 cells at 0.1 to 3 uM after 72 hrs by MTT assay; assay type: functional, cell-based
[16] = Cytotoxicity against human HSC3 cells by MTT assay; assay type: functional, cell-based; conditions: HSC-3
[17] = test system: HT-29; assay: Cytotoxicity against human HT-29 cells by MTT assay; assay type: functional, cell-based
[18] = AUC (0 to infinity) in ICR mouse at 10 mg/kg, po by LC-MS/MS analysis; assay type: ADME, organism-based; design: time infinity, dose 10 mg/kg, route oral; conditions: plasma
[19] = Volume of distribution at steady state in ICR mouse at 2 mg/kg, iv by LC-MS/MS analysis; assay type: ADME, organism-based; design: dose 2 mg/kg, route intravenous; conditions: in vivo, read-out: Vdss
[20] = test system: HCT-116; assay: Antitumor activity against human HCT116 cells xenografted in po dosed nude athymic mouse assessed as tumor growth inhibition after 2 to 16 days; assay type: functional, organism-based
[21] = Cytotoxicity against human H460 cells by MTT assay; assay type: functional, cell-based; conditions: NCI-H460
Outline: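 Antiproliferative IC50 in H460 cells; mean ± SD of at least three independent experiments.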

[22] = test system: HCT-116; assay: Induction of apoptosis in p53 knock down human HCT116 cells assessed as PARP cleavage at 1 uM after 24 hrs by immunoblotting analysis; assay type: functional, cell-based
[23] = test system: Mus musculus; assay: Toxicity in ICR mouse assessed as change in body weight at 400 to 1000 mg/kg, po treated for 7 days measured for 1 week; assay type: organism-based; design: dose 400-1000 mg/kg, route oral; conditions: in vivo, 168 h; outline: as §1
[24] = test system: MCF7; assay: Cytotoxicity against human MCF7 cells by MTT assay; assay type: functional, cell-based
[25] = test system: PC-3; assay: Cytotoxicity against human PC3 cells by MTT assay; assay type: functional, cell-based

Chain of Histone deacetylase 1 (Q13547 whole entry): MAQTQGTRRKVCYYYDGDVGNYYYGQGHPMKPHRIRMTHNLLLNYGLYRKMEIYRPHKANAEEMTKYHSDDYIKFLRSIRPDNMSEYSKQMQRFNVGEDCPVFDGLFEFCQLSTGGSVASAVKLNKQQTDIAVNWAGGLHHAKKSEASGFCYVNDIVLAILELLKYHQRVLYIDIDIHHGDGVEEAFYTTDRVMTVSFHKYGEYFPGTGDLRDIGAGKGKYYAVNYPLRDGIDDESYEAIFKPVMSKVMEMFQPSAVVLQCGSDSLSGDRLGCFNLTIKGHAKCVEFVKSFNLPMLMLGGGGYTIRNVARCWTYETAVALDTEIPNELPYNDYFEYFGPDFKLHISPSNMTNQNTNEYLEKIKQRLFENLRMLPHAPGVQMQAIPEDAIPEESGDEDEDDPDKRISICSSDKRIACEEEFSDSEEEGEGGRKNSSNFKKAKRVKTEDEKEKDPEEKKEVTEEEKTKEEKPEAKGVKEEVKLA
Chain of Histone deacetylase 5 (Q9UQL6 whole entry): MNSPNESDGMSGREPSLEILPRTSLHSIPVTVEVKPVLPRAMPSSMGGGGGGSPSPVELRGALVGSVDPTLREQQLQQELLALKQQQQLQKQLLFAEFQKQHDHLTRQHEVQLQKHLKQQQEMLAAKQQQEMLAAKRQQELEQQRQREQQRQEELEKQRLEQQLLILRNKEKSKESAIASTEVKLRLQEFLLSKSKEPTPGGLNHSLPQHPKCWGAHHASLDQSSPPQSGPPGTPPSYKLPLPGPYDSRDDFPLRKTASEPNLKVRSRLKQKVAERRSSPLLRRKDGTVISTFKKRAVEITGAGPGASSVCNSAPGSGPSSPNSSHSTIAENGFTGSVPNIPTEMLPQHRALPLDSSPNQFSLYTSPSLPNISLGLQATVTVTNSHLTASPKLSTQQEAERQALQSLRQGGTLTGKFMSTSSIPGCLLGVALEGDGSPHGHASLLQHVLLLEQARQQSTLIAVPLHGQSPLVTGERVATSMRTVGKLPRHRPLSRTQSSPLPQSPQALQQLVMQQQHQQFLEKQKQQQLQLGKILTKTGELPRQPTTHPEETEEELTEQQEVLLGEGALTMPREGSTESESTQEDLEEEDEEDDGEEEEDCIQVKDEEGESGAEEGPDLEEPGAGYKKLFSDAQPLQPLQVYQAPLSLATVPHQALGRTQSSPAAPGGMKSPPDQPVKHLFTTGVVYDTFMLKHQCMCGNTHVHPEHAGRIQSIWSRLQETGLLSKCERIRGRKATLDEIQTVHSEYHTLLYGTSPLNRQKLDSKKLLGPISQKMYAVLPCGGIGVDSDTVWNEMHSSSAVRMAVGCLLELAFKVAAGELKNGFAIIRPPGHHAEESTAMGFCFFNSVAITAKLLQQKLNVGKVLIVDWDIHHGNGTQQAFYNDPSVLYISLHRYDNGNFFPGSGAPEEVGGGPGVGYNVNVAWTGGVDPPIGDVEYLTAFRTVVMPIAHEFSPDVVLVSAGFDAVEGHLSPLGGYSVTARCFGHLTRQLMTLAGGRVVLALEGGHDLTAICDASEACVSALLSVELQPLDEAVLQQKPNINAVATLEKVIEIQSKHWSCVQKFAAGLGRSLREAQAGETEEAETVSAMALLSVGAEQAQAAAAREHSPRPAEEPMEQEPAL

IC50 [3]: 5.2 nM | inhibition [4]: inactive | IC50 [5]: 310 nM | half-life [8]: 2.4 h | bioavailability [9]: 33% | IC50 [10]: 8730 nM | half-life [14]: 2.5 h | AUC(0-inf) [18]: 466 ng·h/mL | Vd [19]: 9.8 L/kg
Structure (SMILES): O=C(/C=C/c1cccc(S(=O)(=O)n2ccc3cccnc32)c1)NO
IC50 [1]: 2100 nM | Activity [2]: Dose-dependent effect | inhibition in vivo at 100 mg/kg/day [6]: 66.9% | IC50 [7]: 1200 nM | Activity [11]: Non-toxic | Activity [12]: Dose-dependent effect | Activity [13]: Active | Activity [15]: inactive | IC50 [16]: 660 nM | IC50 [17]: 1240 nM | TGI [20]: Dose-dependent effect | IC50 [21]: 570 nM | Activity [22]: inactive | Activity [23]: Non-toxic | IC50 [24]: 1330 nM | IC50 [25]: 1630 nM
